# Bioassay records: PubChem, The Scripps Research Institute Molecular Screening Center
# Shown are actives, neighbours in structure and some others; about 3.6% of the full set was active somewhere.
# pPAFAH inh – pPAFAH enzyme inhibitors, primary screen, biochemical, fluorescence polarization, human; hit rate 1.5% among 330,000; recombinant pPAFAH, FP-rhodamine probe fluorescence polarization; Platelet-activating factor acetylhydrolase (Homo sapiens), Q13093; inhibition, % at 3.39 µM;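 active = inhibition above the mean inhibition across the screen plus 3 SD, cut at about 25% in these data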;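 note: inhibitors block binding of the rhodamine activity-based probe so polarization drops; 0% = enzyme with DMSO and 100% = wells lacking pPAFAH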
# Target sequence (Q13093 whole entry, looked up): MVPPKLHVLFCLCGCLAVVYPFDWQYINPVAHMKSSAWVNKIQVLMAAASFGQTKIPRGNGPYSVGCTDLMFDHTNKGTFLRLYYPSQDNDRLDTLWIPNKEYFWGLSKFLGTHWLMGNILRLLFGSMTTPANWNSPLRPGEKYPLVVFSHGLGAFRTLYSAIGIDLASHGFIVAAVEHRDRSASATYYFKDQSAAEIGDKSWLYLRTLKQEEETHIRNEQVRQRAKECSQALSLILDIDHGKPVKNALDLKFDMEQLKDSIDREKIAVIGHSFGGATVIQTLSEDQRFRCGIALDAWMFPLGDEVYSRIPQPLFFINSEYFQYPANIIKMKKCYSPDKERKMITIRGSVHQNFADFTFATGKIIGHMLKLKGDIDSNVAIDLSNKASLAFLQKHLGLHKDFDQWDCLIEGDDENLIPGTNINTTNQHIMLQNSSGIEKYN
# PAFAH2 FP inh – PAFAH2 enzyme inhibitors, primary screen, biochemical, fluorescence polarization, human | recombinant PAFAH2, FP-rhodamine activity probe | inhibition, % at 3.39 µM | hit rate 0.99% among 340,000 | AID 492956, 2010;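 active = inhibition above the mean over all tested compounds plus 3 SD, cut at about 30% in these data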;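 note: inhibitors block probe labeling of enzyme so polarization drops; 0% = enzyme with DMSO and 100% = wells lacking PAFAH2 protein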
# PAFAH1B2 inh – PAFAH1B2 enzyme inhibitors, primary screen, biochemical, fluorescence polarization, human; Platelet-activating factor acetylhydrolase IB subunit alpha2 (Homo sapiens), P68402; recombinant PAFAH1B2, FP-rhodamine activity probe; inhibition, % at 3.39 µM; hit rate 1.2% among 340,000;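 active = inhibition above the mean of all tested compounds plus 3 SD, cut at about 24% in these data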;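 note: 0% = enzyme with DMSO and 100% = wells lacking PAFAH1B2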
# Target sequence (P68402 whole entry, looked up): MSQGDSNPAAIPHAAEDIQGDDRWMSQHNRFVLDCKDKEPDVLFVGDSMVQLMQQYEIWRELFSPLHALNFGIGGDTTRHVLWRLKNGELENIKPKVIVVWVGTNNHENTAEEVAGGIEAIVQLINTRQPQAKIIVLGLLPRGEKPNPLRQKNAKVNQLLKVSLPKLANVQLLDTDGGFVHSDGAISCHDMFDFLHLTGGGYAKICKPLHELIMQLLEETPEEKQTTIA
# PAFAH1B3 FP inh – PAFAH1B3 enzyme inhibitors, primary screen, biochemical, fluorescence polarization, human | recombinant PAFAH1B3, FP-rhodamine probe | hit rate 0.28% among 340,000 | Platelet-activating factor acetylhydrolase IB subunit alpha1 (Homo sapiens), Q15102 | inhibition, % at 3.39 µM;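 active = inhibition above the screen-wide average of all tested compounds plus 3 SD, cut at about 25% in these data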;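 note: 0% = enzyme with DMSO only and 100% = wells lacking PAFAH1B3 protein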
# IMP-1 inh – IMP-1 metallo-beta-lactamase inhibitors, primary screen, biochemical, epi-absorbance readout, Pseudomonas aeruginosa enzyme; AID 1556, 2009; hit rate 0.45% among 290,000; purified IMP-1, nitrocefin hydrolysis, epi-absorbance fluorescence; inhibition, % at 5.6 µM;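 active = inhibition above the mean plus 3 SD of all compounds in the same screening run, cut at about 4.5% in these data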;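 note: 0% = IMP-1 with DMSO and 100% = DMSO wells lacking enzyme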
#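 system = purified recombinant IMP-1 beta-lactamase | amount = 0.2 nM IMP-1, as dispensed | medium = HEPES buffer pH 7.1 with ZnSO4 and Brij 35 | times = 25 °C, 15 min preincubation, 25 min reaction | detection = plate fluorescence quenching by hydrolysis product, ex 480/em 530 nm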
# VIM-2 inhibitor – VIM-2 metallo-beta-lactamase inhibitors, primary screen, biochemical, epi-absorbance readout, Pseudomonas aeruginosa enzyme; purified VIM-2, nitrocefin hydrolysis, epi-absorbance fluorescence; inhibition, % at 5.6 µM; hit rate 0.89% among 290,000;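 active = inhibition above the mean of all tested compounds plus 3 SD, cutoff set per screening run, cut at about 7.5% in these data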;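 note: red hydrolysis product quenches plate fluorescence so inhibitors raise well fluorescence; 0% = enzyme with DMSO and 100% = DMSO without enzyme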
# PAFAH2 FP conf – PAFAH2 enzyme inhibitors, confirmation, biochemical, fluorescence polarization, human; shares compounds with PAFAH2 FP inh; recombinant PAFAH2, FP-rhodamine activity probe; inhibition, % at 3.39 µM; hit rate 65% among 2,300; AID 493030, 2011;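 active = mean inhibition over three repeats above a set limit taken from the earlier primary screen, cut at about 30% in these data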;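 note: inhibitor blocks binding of rhodamine activity probe so polarization falls; 0% = enzyme with DMSO and 100% = wells lacking PAFAH2 protein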
# * hit, by the source's call; nt = no result given.
SMILES,pPAFAH inh,PAFAH2 FP inh,PAFAH1B2 inh,PAFAH1B3 FP inh,IMP-1 inh,VIM-2 inhibitor,PAFAH2 FP conf
CCOc1cc(CNc2ccc(N3CCCC3)cc2)cc(Cl)c1OC,23,13,1,3,0,-1,nt
O=C(C[C@H]1C/C=C\CC[C@@H](Cc2ccc(F)cc2)C(=O)O[C@H](c2ccccc2)CNC1=O)N[C@H](CO)Cc1ccccc1,-1,2,8,6,nt,nt,nt
CCC1=NN2C(=N)/C(=C\c3ccc(SCc4ccco4)o3)C(=O)N=C2S1,-9,-19,-13,-66,-3,-2,nt
COc1ccc(NC(=O)CN(C)C(=O)Cc2ccc(S(=O)(=O)N3CCOCC3)s2)cc1,7,-1,-2,1,nt,nt,nt
O=C(COC(=O)c1ccccc1O)Nc1ncc(Cl)cc1Cl,13,33*,6,0,-3,-2,20
CCc1cc(=O)oc2c(CN3CCCC3)c(O)c(Cl)cc12,5,0,1,4,3,1,nt
Cc1cc(C)cc(OC(=O)C23CCC(C)(C(=O)O2)C3(C)C)c1 (configuration not stated),5,-2,-3,-5,0,0,nt
N/C(CS(=O)(=O)c1ccccc1)=N\OC(=O)c1ccc(F)cc1,9,52*,3,5,-2,-1,40*
CN(Cc1ccc(C(C)(C)C)cc1)C(=O)Cc1ccc(S(=O)(=O)N2CCOCC2)s1,14,-3,2,-1,nt,nt,nt
C=CCOC(=O)C1=C[C@H](c2csc3ccccc23)C[C@H](OCCCCO)O1,19,-1,2,6,nt,nt,nt
c1ccc(-c2cc(-c3nn4c(-c5ccco5)nnc4s3)c3ccccc3n2)cc1,13,14,-5,-2,-2,2,nt
COc1cc(OC)cc(N(C(=O)CNC(=O)c2cccs2)C(C(=O)NCC2CCCO2)c2ccccc2)c1 (configuration not stated),4,-11,1,-4,-4,0,nt
CC(C)C(NS(=O)(=O)c1ccccc1)C(=O)N1CCN(C(=O)c2ccco2)CC1 (configuration not stated),2,-5,0,-6,-2,-1,nt
O=C(COC(=O)C1CCCC1)Nc1cccc(Cl)c1Cl,8,32*,5,11,nt,nt,7
O=C(O)c1ccccc1O,-5,-2,-8,6,-6,-1,nt
O=C(COC(=O)c1cccs1)NCCCc1ccccc1,5,47*,4,1,-1,-3,28
O=C(COC(=O)c1cccc(O)c1)Nc1ccc(OC(F)F)cc1,0,64*,4,3,-2,0,54*
CCCCCCCCCCCCN1[C@@H](CC(=O)OC)c2cc(C(F)(F)F)ccc2S1(=O)=O,8,-3,4,-4,nt,nt,nt
O=C(COC(=O)c1ccccc1C(=O)N1CCN(c2ccccc2)CC1)Nc1ccccc1,5,63*,5,11,-1,-2,60*
CCc1ccc(OCC(=O)NC(=S)Nc2ccc(C)cc2C)c(Br)c1,0,30*,-3,8,-2,-1,-3
CSc1ccc(/C=C2\C(=N)N3N=C(CC(=O)N4CCOCC4)SC3=NC2=O)cc1,5,7,-5,2,-3,-3,nt
CN1CCN(CCCNC(=O)CCC(=O)N2CCOc3ccccc32)CC1,2,2,3,0,-2,-3,nt
COC(=O)NN=C1CCC(c2ccccc2)CC1 (configuration not stated),nt,1,3,3,-1,-1,nt
O=C(O)c1cccc(NS(=O)(=O)c2ccc(-c3ccc(S(=O)(=O)Nc4cccc(C(=O)O)c4)cc3)cc2)c1,-2,-4,-1,-2,-2,-4,nt
Oc1[nH]c2ccccc2c1/C=N/c1nccs1,-6,5,-6,6,-6,-1,nt
SMILES,pPAFAH inh,PAFAH2 FP inh,PAFAH1B2 inh,PAFAH1B3 FP inh,IMP-1 inh,VIM-2 inhibitor,PAFAH2 FP conf
COc1ccc(C(=O)OCC(=O)NC(C)CCc2ccccc2)cc1OC (configuration not stated),11,74*,6,-2,-1,0,71*
O=[N+]([O-])c1cccc(S(=O)(=O)Nc2nc3ccccc3nc2Nc2cccc(S(=O)(=O)N3CCCCC3)c2)c1,nt,45*,21,8,0,-1,13
O=C(COC(=O)/C=C/c1ccco1)NCc1ccc(Cl)cc1Cl,7,77*,4,3,nt,nt,63*
Cc1cc([N+](=O)[O-])c2ccccc2c1NS(=O)(=O)c1ccccc1,nt,7,3,8,nt,nt,nt
O=C(COC(=O)C12CC3CC(CC(C3)C1)C2)Nc1ncc(Cl)cc1Cl,21,43*,14,4,-2,0,26
O=C(O)c1ccc(N=c2oc3cc(O)ccc3cc2C(=O)NCc2ccccc2)cc1,7,54*,9,16,-4,-2,40*
C=CCN(C(=O)CSC1=NC(=O)CN1C(C)=O)c1nc(C)c(-c2ccccc2)s1,1,1,2,9,-2,-5,nt
CCCn1c(=O)n(C)c(=O)c2c(SCC(=O)NCC(c3ccccc3)N(C)C)nc(CC(C)C)nc21 (configuration not stated),0,6,0,4,-2,2,nt
COc1ccc(C(=O)OCC(=O)NCC2CCCCC2)cc1F,nt,85*,3,1,nt,nt,72*
O=C(Nc1ncccc1O)c1cccc(S(=O)(=O)NCc2ccccc2)c1,5,14,21,4,nt,nt,nt
Cc1ccc(C(=O)Oc2ccc(Br)cc2C(=S)N2CCOCC2)cc1,10,32*,4,4,-1,-1,33*
Nc1ccc2nc(CCc3ccccc3)[nH]c2c1,7,9,7,15,-3,-3,nt
CCN(CC)c1ccc(C(=O)OCC(=O)Nc2ccccc2-c2ccccc2)cc1,20,77*,-4,5,-2,-4,51*
COc1cc(OC)cc(-c2nc3ccccc3c(=O)o2)c1,6,55*,1,-1,-2,-2,68*
CC(C)(C)c1ccc(Cc2n[nH]c(=S)[nH]c2=O)cc1,6,-3,13,7,0,-3,nt
O=c1c2cnn(-c3ccccc3)c2nc(-c2cccs2)n1-c1ccc(Cl)cc1,4,3,5,3,0,1,nt
O=C(COC(=O)C12CC3CC(CC(O)(C3)C1)C2)Nc1cccc(Br)c1,nt,74*,10,8,nt,nt,69*
Cc1ccc2c(c1)cc1c(=O)n(CC(=O)NCCCc3ccccc3)nc(C)n12,-3,6,2,4,0,0,nt
CC(OC(=O)CC(C)c1ccccc1)C(=O)Nc1ccc(Cl)cn1 (configuration not stated),nt,5,5,2,nt,nt,nt
CC1CCN(C(=O)COC(=O)c2ccc3c(c2)OCCO3)CC1,12,46*,4,10,nt,nt,30*
